The results in this text go back to ChEMBL document CHEMBL4513216, “Probing the Open Global Health Chemical Diversity Library for Multistage-Active Starting Points for Next-Generation Antimalarials” (ACS Infect Dis, 2020).

Each structure is given as a SMILES string.

A short description of this series: Toxicity liver stage against HepG2, at 10uM. In kind it is cell-based. Set-up: test concentration 10 uM, cell line HepG2-A16-CD81EGFP. The note with it: human, HepG2-A16-CD81EGFP cells; read-out: INHIBITION
The method, boiled down:
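Uninfected HepG2-A16-CD81EGFP cells, 3 × 10^3 per well, 1536-well, plated on prespotted compound at 10 μM final, parasite-free screening media added to match infected plates; puromycin 10 μM positive, DMSO 0.5% negative; run in parallel with 48 h PbLuc assay at 37 °C, 5% CO2; viability by CellTiter-Glo luminescence, normalized to controls.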
On to `CCOc1cc(CNC(C)c2sccc2C)ccn1` (configuration not stated), for which the cytotoxicity at 10 µM is -8.14%.
For the compound `CCN(C)[C@H]1CN(C(=O)c2cccc(N3CCS(=O)(=O)CC3)c2)C[C@@H]1O`, the cytotoxicity at 10 µM is -5.62%.
The figure for `COc1cccc(CN(Cc2ncc[nH]2)Cc2ccco2)c1` is -8.01%; for `CN(C)C(=O)c1ccc2c(c1)N(C)C(CC(=O)NCc1ccno1)CO2` (configuration not stated) it is 12.4%.
The figure for `COC(=O)CCN(C)C(=O)c1ccc(-c2cscn2)cc1` is -7.29%; for `CS(=O)(=O)Cc1ccc(CNC(=O)c2cccnc2O)cc1` it is 0.481%.
The figure for `Cc1ccc(-c2nnc(C3CCCN3S(=O)(=O)c3cnn(C)c3C)o2)s1` (configuration not stated) is 5.35%; for `CCN(CC)c1ccc2ccc(C(=O)N(CCOC)CCOC)cn12` it is 1.15%; for `CCc1nc(N2CCCC(CCOC)(C(=O)O)C2)ncc1C` (configuration not stated) it is 4.11%.
As to `Cc1ccccc1CS(=O)(=O)CC(=O)N(C)Cc1ccccc1`, the cytotoxicity at 10 µM stood at 2.84%.
To `Cc1ccc2c(n1)N(C)CCN(C(=O)NC1CC1)C2` belongs 1.36%; to `CCn1ccnc1CN1CCN(C(C)C(=O)N2CCC(C)CC2)CC1` (configuration not stated), -10.7%.
The figure for `CN(Cc1cccs1)Cc1nnsc1Cl` is -5.65%.
On to `CC(=O)N1CCc2nc(N3CCCC3)nc(C)c2C1`, for which the cytotoxicity at 10 µM is -0.567%.
Regarding `O=C(NC1CC(=O)N(C2Cc3ccccc3C2)C1)c1ccoc1` (configuration not stated), the cytotoxicity at 10 µM is -2.4%.
For the compound `COCc1ccccc1C(=O)NCC(O)c1ccc(Cl)s1` (configuration not stated), the cytotoxicity at 10 µM was -6.63%.
The figure for `CN(C)CC(=O)N1CCN(CC(O)c2ccc(F)cc2)CC1` (configuration not stated) is -9.11%.
As to `NC(=O)CN1CCC(NC(=O)N2CCCC2c2ccncc2)CC1` (configuration not stated), the cytotoxicity at 10 µM was found to be 10.5%.
To `Cc1nc[nH]c1CNCc1cccnc1N(C)C1CCCCC1` belongs 5.32%; to `CN(CCO)C[C@@H]1CN(Cc2ccccc2-c2ccccc2)C[C@@H]1CO`, -14%.
The figure for `CNC(=O)[C@H]1C[C@@H]2CN(C(=O)c3ccsc3)C[C@@H]2N1S(C)(=O)=O` is -2.42%.
The figure for `Cc1ccc(SCCN(C)C(=O)c2cn(C3CCC(N)CC3)nn2)cc1` (configuration not stated) is -8.59%; for `COc1ccc(C2OC(COc3ccccc3Br)=NN2C(C)=O)cc1` (configuration not stated) it is 3.56%.
Turning to `O=C(c1nnn(-c2ccc(F)cc2)n1)N1CCC(O)CC1`, the cytotoxicity at 10 µM is 5.86%.
The figure for `Cc1n[nH]cc1CNc1ccc2c(c1)CN(C(=O)OC(C)(C)C)CC2` is 14.9%; for `C=C(C)COc1ccccc1CN1CCCC(C(=O)NCCCO)C1` (configuration not stated) it is 7.36%.
The figure for `Cc1ncccc1NC(=O)[C@H]1C[C@@H]2CCN(Cc3nccs3)C[C@@H]2O1` is 0.976%.
The figure for `CCN1C[C@H]2C3(CCN(C(=O)NC(C)C)CC3)CC[C@@]2(C(=O)N(C)C)C1` is -109%; for `CC(=O)c1ccc(NC(=O)NC(C(=O)N(C)C)C(C)C)cc1` (configuration not stated) it is -5.55%.
As to `O=c1cc(C2CCNCC2)nc(CCCc2ccccc2)[nH]1`, the cytotoxicity at 10 µM came to 2.03%.
To `Cc1ccc(-n2nnnc2C2(NCc3ccco3)CCCC2)cc1` belongs 7.55%.
The figure for `CCCn1nccc1NC(=O)CN1CCc2cnc(CC)nc2C1` is 2.31%.
In the case of `COCCOc1ccc(NC(=O)N(C(C)C)C2CC2)cn1`, the cytotoxicity at 10 µM was -9.59%.
To `CSc1ccc(CNC2(c3ccc(F)cc3)CCOCC2)cc1` belongs -4.51%.
To `Cc1ccc(NC(=O)Cn2cc(I)cn2)cc1C` belongs 5.03%.
To `Cc1cccc(C)c1Nc1noc2c1CN(C(=O)c1c[nH]nc1C)CC2` belongs 6.22%; to `CC(Oc1cc(Cl)cc(Cl)c1)C(=O)NCCC(=O)N(C)C` (configuration not stated), -6.51%; to `Cc1ccc(C(=O)NCC(C)Cn2cccn2)c(=O)[nH]1` (configuration not stated), 3.14%.
In the case of `O=C(c1cc(C2CCCCN2CCO)n[nH]1)N1CCOCC1` (configuration not stated), the cytotoxicity at 10 µM is -24.5%.
The figure for `O=C(NC1CC1)N1CCc2ccc(=O)n(Cc3ccncc3)c2CC1` is -0.972%; for `COc1ccccc1OCCCc1cccc(C#N)n1` it is -5.62%; for `COc1c(CNCc2cnn(C)c2)c(C(C)C)nn1C` it is -7.39%.
The figure for `CCn1c(-c2ccccc2)nn(CC(=O)NCCc2ccc(C)s2)c1=O` is 7.69%; for `C=C(C)CSc1nnc(CCNC(=O)OC(C)(C)C)o1` it is 8.94%.
On to `COCCN(Cc1sccc1C)C(=O)COc1ccccc1O`, for which the cytotoxicity at 10 µM was -145%.
To `CN(CCc1ccccn1)C(=O)c1cccs1` belongs 3.45%; to `CCn1ccnc1CN1CCNCC1C` (configuration not stated), -3.03%; to `CN1C[C@@H]2CN(C(=O)NCc3cccc(F)c3)CCC[C@]2(C(=O)O)C1`, 1.14%.
For `CCSc1nc(N)c(NC(=O)c2ccc(C)cc2)c(=O)[nH]1`, the cytotoxicity at 10 µM was -57.3%.
The figure for `c1cc(-c2nc(CN3CCc4c(ncn4C4CC4)C3)cs2)cs1` is -4.25%; for `O=C(CCN1CCCCO1)N1CCC(CO)(Cc2ccccc2)CC1` it is 7.26%; for `Cc1ccc(C(=O)Nc2ccc(OC3CCN(C)CC3)cc2)c(C)c1` it is 7.48%.
The figure for `Cc1cc(=O)n(C)cc1NC(=O)Cc1cc(F)ccc1F` is -11.4%; for `CN1CC(=O)N(c2cccc(F)c2)CC12CCN(Cc1ccsc1)C2` (configuration not stated) it is 4.93%; for `Cn1ncc(N2CCC(CNC3CC(c4ccccc4)C3)CC2)cc1=O` (configuration not stated) it is -2.15%.
For `c1cnn(CC2CCCN2c2ncnc3ccsc23)c1` (configuration not stated), the cytotoxicity at 10 µM is 9.12%.
To `Cc1nsc(NC(=O)NC2(CN3CCOCC3)CCCC2)n1` belongs 3.89%; to `Fc1ccc(-c2cnc(CN3CCOC(Cn4cccn4)C3)o2)cc1` (configuration not stated), -12.1%; to `CC(OCC(F)(F)F)C(=O)N1CCCC1` (configuration not stated), -14%.
On to `CCCNC(=O)C[S+]([O-])Cc1csc(C2CCCCC2)n1` (configuration not stated), for which the cytotoxicity at 10 µM was -48.2%.
The figure for `CC(c1ccncc1)N(C)C(=O)NCCOc1ccc(C#N)cc1` (configuration not stated) is -15.5%.
Take `CCC(C)(NCC(=O)NC(=O)NC)c1nc(C)cs1` (configuration not stated): the cytotoxicity at 10 µM was -4.36%.
To `COc1ccc(C(=O)C2CCCN(Cc3ccon3)C2)c(OC)c1` (configuration not stated) belongs -4.46%.
The figure for `Cc1ncsc1CCN(C)C(=O)CN1C(=O)OC[C@@H]1c1ccccc1` is -51.2%.
The figure for `Cc1cnn(CC2CCCN2CC(=O)N(C)Cc2cnn(C)c2)c1` (configuration not stated) is 8.92%; for `CN(C)Cc1ccc(C(=O)N2CCCC(n3cccn3)C2)cc1` (configuration not stated) it is -0.798%.
Take `COCC(=O)N1CCCn2c(CN3CCCC3=O)nnc2C1`: the cytotoxicity at 10 µM was -123%.
As for `CN(Cc1ccc2c(c1)OCO2)C(=O)c1ccc(C2CCCNC2)cc1` (configuration not stated), the cytotoxicity at 10 µM was -11.8%.
Regarding `COCCOc1ncccc1C(=O)N1CCCC1Cn1cc(C)cn1` (configuration not stated), the cytotoxicity at 10 µM is -2.95%.
For the compound `Cc1cnc(-c2nc(O)c3c(n2)CN(C(=O)CC2CCCC2)CC3)cn1`, the cytotoxicity at 10 µM is -1.37%.
To `O=C(c1cc(C2CC2)n[nH]1)N1C[C@H]2CC[C@](O)(c3ccccc3F)[C@H]2C1` belongs 7.66%.
To `CCCn1cc(S(=O)(=O)N[C@H]2CN(C(C)=O)C[C@@H]2C2CC2)cn1` belongs -1.48%.
To `Cc1cc2ncn(C(=O)N3CCCC3)c2cc1C` belongs -6.01%; to `Cc1cc(C)n(C2CN(CC(=O)N3CCOCC3)C2)n1`, -3.2%; to `COc1ccc(CC(=O)N2CCCC(c3nncn3C)C2)cc1` (configuration not stated), -7.47%.
Regarding `Cc1cc(O)nc(C2CN(CCO)CCO2)n1` (configuration not stated), the cytotoxicity at 10 µM was -27.8%.
To `Cc1n[nH]c(C)c1CNC(=O)NC1CCCN(c2ccccc2F)C1` (configuration not stated) belongs -2.57%; to `COc1ccsc1C(=O)N1CCCC(n2nc(C)nc2C)C1` (configuration not stated), -3.69%.
As to `Cn1ccnc1CN1CCCN(C(=O)c2ccc(Cl)o2)CC1`, the cytotoxicity at 10 µM was -7.03%.
As for `CC1c2cccn2CCN1C(=O)CCc1nc(-c2ccccc2)no1` (configuration not stated), the cytotoxicity at 10 µM came to 0.45%.
The figure for `Cc1noc(C)c1CCC(=O)NCC1(O)CCN(c2ccccn2)C1` (configuration not stated) is 2.12%; for `COCCNc1nc(C2CCCC2)nc2c1CCNCC2` it is -6.4%; for `Cc1noc(C)c1CN1CC[C@H]2OCC[C@@]2(C(=O)N2CCOCC2)C1` it is -77.2%.
The figure for `CCc1ccc(CN2CCc3[nH]nc(C(=O)N4CCNC(=O)C4)c3C2)o1` is 17.5%; for `Cc1cccn2c(NC(C)(C)C)c(C3CCN(C(=O)C4CC4)CC3)nc12` it is 3.53%; for `COc1ccc(CN2C[C@@H]3OCCN(CC4CCCO4)[C@@H]3C2)cc1` (some centres not stated) it is -0.851%.
To `OC1CCCN(Cc2cn(CC3CCN(C4CCSCC4)CC3)nn2)C1` (configuration not stated) belongs -61%; to `Cc1nn2c(NCC(N)=O)cc(-c3ccccc3)nc2c1C`, -10.5%; to `CC(=O)N1CCC(Oc2ccc(C#N)cc2)CC1`, -83.4%.
On to `CN1N=C(C(=O)N2CCN(c3ncccn3)CC2)CCC1=O`, for which the cytotoxicity at 10 µM amounted to 3.62%.
`COCC(=O)N1CCC2(CC1)COCCN2CCN(C)C`: the cytotoxicity at 10 µM is -3.28%.
The figure for `C1CC(CN2C[C@@H]3C[C@@H](c4nnc(C5CC5)o4)O[C@@H]3C2)C1` is 14.9%; for `CCc1noc(CC)c1CC(=O)N1CCN(C(C#N)C(C)C)CC1` (configuration not stated) it is -9.66%.
To `COCCCNC(=O)Cc1nc(-c2ccncc2)n[nH]1` belongs -9.72%; to `Cc1ccsc1CNC(=O)Nc1ccn(CCN2CCOCC2)n1`, 8.28%; to `COCc1ncc(CN(Cc2ccco2)C(C)C(C)C)cn1` (configuration not stated), -0.0832%.
The figure for `Cn1ccc2ccc(C(=O)N3CCC[C@H]3C(=O)N3CCOCC3)cc21` is -0.829%.
